# Only some compounds are listed: those with a hit (about 2.3% of all), similar ones and a draw of the others.
# TRPC4 agonist – activators of mouse TRPC4 channel | HEK293 TRPC4beta/mu-opioid, Fluo4 calcium fluorescence; stronger effect = higher value | B-score at 10 µM | 0.49% of 310,000 active;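 active = B-score above 5 SD of library B-scores, and initial fluorescence ratio not above library mean plus 5 SD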;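 note: positive B-score marks a calcium rise read as TRPC4 activation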
#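 Test system: HEK293 cells stably co-expressing mouse TRPC4beta and mu-opioid receptor | Schedule: Fluo4 dye loading 45 min at room temperature, 110 s recording | Measured by: Kinetic Fluo4 calcium fluorescence, 5 s baseline at 1 Hz | Evaluation: B score of integrated ratio | Controls: Buffer (low) and maximal DAMGO (high)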
# TRPC6 inhibitor – blocks the mouse TRPC6 cation channel | Q61143 | HEK293-TRPC6, membrane potential dye, ACh-evoked depolarization; stronger effect = lower value | B-score at 10 µM | 1.1% of 310,000 active | AID 2553;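 active = B-score under library mean minus 3 SD, initial fluorescence not abnormally high, positive integrated signal ratio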;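 note: B-score derived from integrated fluorescence ratio over the kinetic read; more negative B-score means stronger inhibition of depolarization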
# Target sequence (Q61143 whole entry, looked up): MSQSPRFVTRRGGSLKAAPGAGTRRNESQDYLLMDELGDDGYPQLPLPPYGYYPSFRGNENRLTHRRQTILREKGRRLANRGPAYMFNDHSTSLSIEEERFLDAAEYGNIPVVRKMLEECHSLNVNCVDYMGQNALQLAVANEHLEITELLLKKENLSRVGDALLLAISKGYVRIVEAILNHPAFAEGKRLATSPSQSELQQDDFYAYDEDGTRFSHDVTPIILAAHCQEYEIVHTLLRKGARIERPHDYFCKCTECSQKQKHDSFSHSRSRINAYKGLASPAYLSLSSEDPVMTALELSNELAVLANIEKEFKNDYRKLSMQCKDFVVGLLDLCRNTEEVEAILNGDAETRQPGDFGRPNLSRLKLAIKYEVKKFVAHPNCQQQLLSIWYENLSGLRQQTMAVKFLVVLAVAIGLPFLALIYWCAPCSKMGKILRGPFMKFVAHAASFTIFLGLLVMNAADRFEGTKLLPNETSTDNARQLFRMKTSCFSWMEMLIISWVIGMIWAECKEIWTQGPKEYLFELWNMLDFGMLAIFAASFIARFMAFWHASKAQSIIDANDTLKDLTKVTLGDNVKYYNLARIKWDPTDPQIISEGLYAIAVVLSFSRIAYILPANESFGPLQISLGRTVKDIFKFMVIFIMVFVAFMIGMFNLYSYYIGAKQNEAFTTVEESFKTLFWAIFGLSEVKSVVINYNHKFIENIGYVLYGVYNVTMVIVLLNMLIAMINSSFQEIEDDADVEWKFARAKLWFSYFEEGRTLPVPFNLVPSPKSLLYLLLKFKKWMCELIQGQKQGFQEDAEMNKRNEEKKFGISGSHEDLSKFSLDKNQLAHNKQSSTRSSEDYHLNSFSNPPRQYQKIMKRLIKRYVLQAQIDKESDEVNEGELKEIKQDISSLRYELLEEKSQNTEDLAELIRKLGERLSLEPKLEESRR
# TRPC6 act – activates the mouse TRPC6 cation channel. B-score at 10 µM. Q61143. HEK293-TRPC6 membrane potential dye fluorescence; stronger effect = higher value. 0.13% of 310,000 active;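 active = B-score of the integrated fluorescence ratio above library mean plus 3 SD, and starting fluorescence ratio within library mean plus 5 SD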;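 note: higher score means more depolarization so channel activation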
# TRPC4 PAM – allosterically enhances the mouse TRPC4 cation channel; Q9QUQ5; HEK293 TRPC4beta/mu-opioid, DAMGO EC20, Fluo-4 Ca2+ flux; stronger effect = higher value; B-score at 10 µM; 0.42% of 310,000 active;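 active = B-score of calcium response area above 5 SD of library B-scores, with initial fluorescence ratio within 5 SD of library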;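 note: B-score of integrated fluorescence ratio over time as area under calcium response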
# TRPC4 block – TRPC4 (mouse) channel inhibition | Q9QUQ5 | HEK293 TRPC4beta/mu-opioid, DAMGO-evoked Fluo4 calcium flux; stronger effect = lower value | B-score at 10 µM | 0.39% of 300,000 active | AID 2247;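 active = B-score over 3 SD under the library average, no early fluorescence shift, positive overall ratio signal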
#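 Assay system: HEK293 cells with stable TRPC4beta plus mu-opioid receptor expression. Dosing: single dose. Measured by: Fluo4 Ca2+ flux fluorescence. Also added: DAMGO in two steps, submaximal then maximal. Read-out: B score from integrated Fluo4 fluorescence ratio.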
# TRPC4 spec 2 – second selectivity test of TRPC6 inhibitors: effect on mouse TRPC4. HEK293 TRPC4/MOR, membrane potential dye fluorescence; channel activated by saturating DAMGO dose. 42% of 920 active. inhibition, % at 10 µM. shares compounds with TRPC6 inhibitor. AID 2776;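 active = compounds whose fluorescence signal differed from control wells by over 3 SD, either direction, in both duplicate plates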
# TRPC4 spec – tests whether TRPC6 inhibitors also affect mouse TRPC4; shares compounds with TRPC6 inhibitor; HEK293 TRPC4/mu-opioid, membrane potential fluorescence; activity change, negative = inhibition, % at 10 µM; 61% of 920 active; AID 2777;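 active = rise or fall in signal beyond 3 SD of buffer-only wells in both replicate plates, either sign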;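 note: integrated kinetic ratio of fluorescence range over baseline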
# HEK293 MPD ctr 2-1 – parental HEK293 nonspecific activity of TRPC6 inhibitors, second screen. shares compounds with TRPC6 inhibitor. parental HEK293 membrane potential dye fluorescence; maximal acetylcholine challenge after compound addition. signal change vs control, % at 10 µM. 31% of 920 active. AID 2779;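 active = membrane potential signal moving either way by over 3 SD of the maximum-effect control, in both duplicate plates, meaning non-specific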
# HEK293 MPD ctr-1 – counter-screen for TRPC6 inhibitors: effect in parental HEK293 cells; shares compounds with TRPC6 inhibitor; parental HEK293 membrane potential dye fluorescence; membrane potential signal change, % at 10 µM; 60% of 920 active; AID 2780;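 active = membrane potential signal shifting up or down by more than 3 SD of buffer-only wells, on both duplicate plates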
# HEK293 MPD ctr-2 – counter-screen for TRPC6 modulators: effect in parental HEK293 cells | shares compounds with TRPC6 inhibitor | AID 488924 | membrane potential dye fluorescence | membrane potential signal change, % at 10 µM | 51% of 2,400 active;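 active = membrane potential signal moves up or down beyond 5 SD from buffer-only wells, on both duplicate plates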
# HEK293 MPD ctr 2-2 – parental HEK293 nonspecific activity of TRPC6 modulators, second screen; inhibition, % at 10 µM; 14% of 2,400 active; shares compounds with TRPC6 inhibitor; membrane potential dye fluorescence; after compound, maximal acetylcholine stimulation;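 active = membrane potential signal drops by more than 5 SD from the mean control signal, in both duplicate plates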;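 note: plate controls were acetylcholine ECmax control wells for no effect and buffer only wells for full effect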
# TRPC4 ctr mod – selectivity of TRPC6 modulators against mouse TRPC4; HEK293 TRPC4/mu-opioid, membrane potential fluorescence; shares compounds with TRPC6 inhibitor; 69% of 2,400 active; percent change from control (negative = decrease, positive = increase), % at 10 µM;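 active = membrane potential signal moved up or down beyond 5 SD of buffer control wells, in both duplicate plates, actives on both sides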;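 note: plate controls were assay buffer wells for no effect and DAMGO maximal-effect wells for full effect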
# TRPC4 ctr inh 2 – mouse TRPC4 off-target activity of TRPC6 modulators, second screen. shares compounds with TRPC6 inhibitor. HEK293 TRPC4/mu-opioid, membrane potential dye fluorescence; stimulated with maximal-effect DAMGO. inhibition, % at 10 µM. 55% of 2,400 active. AID 488928;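 active = drop in membrane potential signal beyond 5 SD of the control wells in both duplicate plates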;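 note: TRPC4 counter screen for TRPC6 hits run under conditions tuned for TRPC6 not TRPC4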
# TRPC6 inh conf – mouse TRPC6 inhibitor confirmation. inhibition, % at 10 µM. shares compounds with TRPC6 inhibitor. HEK293-TRPC6, membrane potential dye, ACh-evoked depolarization. 43% of 3,300 active;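 active = fluorescence ratio falls more than 5 SD below the full-stimulation control mean, in both duplicate runs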;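 note: integrated fluorescence ratio of peak minus minimum over baseline after agonist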
# TRPC6 act conf – confirmation of mouse TRPC6 activators. shares compounds with TRPC6 inhibitor. AID 488961. HEK293-TRPC6 membrane potential dye fluorescence, FDSS. activation, % at 10 µM. 11% of 2,800 active;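 active = ratio signal rise beyond 5 SD above unstimulated control wells' mean, seen in both duplicate runs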;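 note: plate controls were buffer EC0 wells for no effect and acetylcholine ECmax response for full effect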
# Numbers without * were called inactive; i = inactive; x = no result given.
SMILES,TRPC4 agonist,TRPC6 inhibitor,TRPC6 act,TRPC4 PAM,TRPC4 block,HEK293 MPD ctr-2,HEK293 MPD ctr 2-2,TRPC4 ctr mod,TRPC4 ctr inh 2,TRPC6 inh conf,TRPC6 act conf,others
Cc1ccc(C(=O)NNC(=O)c2cccc(C)c2)cc1,i,i,i,i,i,x,x,x,x,x,x,
CCc1cccc(CC)c1NC(=O)CN1CCN(S(=O)(=O)c2ccccc2)CC1,i,i,i,i,i,x,x,x,x,x,x,
Cn1c(=O)cc2c3c(c(N4CCCCC4)ccc31)C(=O)c1ccccc1-2,i,-5.07*,i,i,i,-181.5%*,i,-42.0%*,54.0%*,39.0%*,i,
CC1CCC(C(=O)NC(C(=O)NCCCN2CCOCC2)C(C)C)CC1 (stereo not drawn),i,i,i,i,i,x,x,x,x,x,x,
CCC(OCC(O)CN1CCN(CCN2C(=O)c3cccc4cccc(c34)C2=O)CC1)c1ccccc1 (stereo not drawn),i,-6.12*,i,i,i,-90.0%*,i,-29.0%*,77.0%*,59.5%*,i,
Cc1c(O)c(CN(C)C)cc2c1oc(=O)c1ccccc12,i,-5.15*,i,i,i,-125.5%*,i,-27.5%*,i,i,i,
Cc1ccc(-c2nc3ccccn3c2NCc2ccc3c(c2)OCO3)cc1,i,-5.48*,i,i,i,i,i,-19.0%*,69.0%*,44.5%*,i,
CC(C)(C)c1ccc(S(=O)(=O)N2CCN(C3CCCC3)CC2)cc1,i,i,i,i,i,x,x,x,x,x,x,
O=c1c2ccccc2oc2cc(NCCCN3CCOCC3)ccc12,i,i,i,i,i,x,x,x,x,x,x,
O=C1S/C(=C/c2ccc(N3CCOCC3)o2)C(=O)N1Cc1c(F)cccc1Cl,i,i,16.8*,i,i,i,i,100.0%*,i,i,i,
O=C(CN(Cc1ccccc1Cl)S(=O)(=O)c1ccc(Cl)cc1)N/N=C/c1ccc(C(=O)O)cc1,i,i,i,i,i,x,x,x,x,x,x,
O=C1c2ccccc2C(=O)c2c1cccc2N1CCCC1,i,i,i,i,i,x,x,x,x,x,x,
N#CC(C#N)=C/C=C(\Nc1ccc(Cl)cc1)c1ccc(Cl)cc1,i,-5.16*,i,i,i,i,i,i,37.5%*,i,i,
CC(C)N(CC#CCC(O)(c1ccccc1)c1ccccc1)C(C)C,i,i,i,i,i,x,x,x,x,x,x,
NS(=O)(=O)c1cc2c(cc1Cl)NC(Cc1ccccc1)NS2(=O)=O (stereo not drawn),i,i,i,i,i,x,x,x,x,x,x,
CCC(COC(=O)Nc1cccc(C)c1)NC(=O)OCC(C)C (stereo not drawn),i,-5.09*,i,i,i,i,i,i,i,i,i,
CCOc1ccc(N=c2cc(-c3ccc(OC)cc3)oc3ccccc23)cc1,i,i,i,i,i,x,x,x,x,x,x,
Cc1cccc(OCC(O)Cn2c(N3CCCCC3)nc3c2c(=O)n(C)c(=O)n3C)c1 (stereo not drawn),i,-6.08*,i,i,i,i,i,8.0%*,i,80.0%*,x,
NC(=O)c1ccc(NC(=O)CSc2nnc(-c3ccccn3)n2N)cc1,i,i,i,i,i,x,x,x,x,x,x,
CCN(CC)CCN1C(=O)c2ccccc2NC1c1ccc(Br)cc1 (stereo not drawn),i,-6.65*,i,i,i,i,i,18.0%*,41.5%*,i,x,
CCCc1nc2c(C)cc(C)cc2c(N)c1CC,i,-5.99*,i,i,i,-94.0%*,i,-18.5%*,60.5%*,i,i,
CCN(C(=O)COC(=O)c1cc2c(s1)CCCCC2)C1CCS(=O)(=O)C1 (stereo not drawn),i,i,i,i,i,x,x,x,x,x,x,
CC(=O)c1cccc(Nc2cc(C)nc3ccc(C)cc23)c1,i,-6.6*,i,i,i,x,x,x,x,i,i,TRPC4 spec 2=66.5%*;TRPC4 spec=-22.1%*;HEK293 MPD ctr 2-1=14.5%*;HEK293 MPD ctr-1=-260.0%*
CCOc1cc(C(=S)N2CCC(O)CC2)ccc1OS(=O)(=O)c1ccc(Br)cc1,i,-8.39*,i,i,i,x,x,x,x,i,i,TRPC4 spec 2=i;TRPC4 spec=i;HEK293 MPD ctr 2-1=i;HEK293 MPD ctr-1=i
Cc1nc2ncnn2c(N2CCN(c3cccc(C(F)(F)F)c3)CC2)c1C,i,i,12.6*,i,i,338.5%*,i,65.0%*,i,i,129.5%*,
SMILES,TRPC4 agonist,TRPC6 inhibitor,TRPC6 act,TRPC4 PAM,TRPC4 block,HEK293 MPD ctr-2,HEK293 MPD ctr 2-2,TRPC4 ctr mod,TRPC4 ctr inh 2,TRPC6 inh conf,TRPC6 act conf,others
Cc1ccc(S(=O)(=O)/N=C2\C=C(Nc3cccc(C(=O)O)c3)C(=O)c3ccccc32)cc1,i,i,i,i,i,x,x,x,x,x,x,
CCCCCCc1c(O)nc(SCC(=O)O)[nH]c1=O,i,i,i,i,i,x,x,x,x,x,x,
COCCNC(=S)NNc1ccccc1[N+](=O)[O-],i,i,i,i,i,x,x,x,x,x,x,
CC(C)(CSc1ccccn1)NS(=O)(=O)c1ccccc1,i,i,i,i,i,x,x,x,x,x,x,
CCN(CC)S(=O)(=O)N1CCC(C(=O)NCc2ccc(C)cc2)CC1,i,i,i,i,i,x,x,x,x,x,x,
C[N+]1(C)[C@@H]2CC(OC(=O)[C@H](CO)c3ccccc3)C[C@H]1[C@@H]1O[C@@H]12 (stereo partly drawn),i,-8.22*,i,i,i,x,x,x,x,93.1%*,i,TRPC4 spec 2=i;TRPC4 spec=i;HEK293 MPD ctr 2-1=-9.0%*;HEK293 MPD ctr-1=i

# Bioassay records deposited in PubChem BioAssay by Johns Hopkins Ion Channel Center.
